Columns and labels:
Format in all cases: functional
[1] = tested on: IGROV-1; assay: Cytotoxicity against human IGROV1 cells assessed as cell growth at 10 uM after 48 hrs by SRB assay relative to control; details: IGROV-1, 48 h, read-out: Activity
Outline: (§1)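 NCI primary screen of about 60 human tumour lines. Cells inoculated and preincubated, then a single test concentration added and cultures incubated 48 h. Result given as percent growth (G%) of treated versus untreated control cells.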

[2] = tested on: SF-539; assay: Cytotoxicity against human SF539 cells assessed as cell growth at 10 uM after 48 hrs by SRB assay relative to control; details: SF-539, 48 h, read-out: Activity
[3] = tested on: K562; assay: Cytotoxicity against human K562 cells assessed as cell growth at 10 uM after 48 hrs by SRB assay relative to control; details: K562, 48 h, read-out: Activity; outline: as §1
[4] = tested on: M14; assay: Cytotoxicity against human M14 cells assessed as cell growth at 10 uM after 48 hrs by SRB assay relative to control; details: M14, 48 h, read-out: Activity; outline: as §1
[5] = tested on: A549; assay: Cytotoxicity against human A549 cells assessed as cell growth at 10 uM after 48 hrs by SRB assay relative to control; details: A549, 48 h, read-out: Activity; outline: as §1
[6] = tested on: UO-31; assay: Cytotoxicity against human UO31 cells assessed as cell growth at 10 uM after 48 hrs by SRB assay relative to control; details: UO-31, 48 h, read-out: Activity
Outline: (§2)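 NCI single-dose primary screen across about 60 human tumour lines. Each line was inoculated and preincubated on microtiter plates, then exposed to one concentration of agent for 48 h. Growth is reported as percent growth (G%) of treated cells versus untreated control cells.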

[7] = tested on: MDA-MB-468; assay: Cytotoxicity against human MDA-MB-468 cells assessed as cell growth at 10 uM after 48 hrs by SRB assay relative to control; details: MDA-MB-468, 48 h, read-out: Activity
[8] = tested on: Malme-3M; assay: Cytotoxicity against human MALME-3M cells assessed as cell growth at 10 uM after 48 hrs by SRB assay relative to control; details: read-out: Activity; outline: as §1
[9] = tested on: UACC-257; assay: Cytotoxicity against human UACC257 cells assessed as cell growth at 10 uM after 48 hrs by SRB assay relative to control; details: UACC-257, 48 h, read-out: Activity; outline: as §2
[10] = tested on: CCRF-CEM; assay: Cytotoxicity against human CCRF-CEM cells assessed as cell growth at 10 uM after 48 hrs by SRB assay relative to control; details: read-out: Activity; outline: as §1
[11] = tested on: T47D; assay: Cytotoxicity against human T47D cells assessed as cell growth at 10 uM after 48 hrs by SRB assay relative to control; details: read-out: Activity; outline: as §2
[12] = tested on: HCT-15; assay: Cytotoxicity against human HCT15 cells assessed as cell growth at 10 uM after 48 hrs by SRB assay relative to control; details: HCT-15, 48 h, read-out: Activity; outline: as §1
[13] = tested on: COLO 205; assay: Cytotoxicity against human COLO205 cells assessed as cell growth at 10 uM after 48 hrs by SRB assay relative to control; details: COLO 205, 48 h, read-out: Activity; outline: as §1
[14] = tested on: RXF 393; assay: Cytotoxicity against human RXF393 cells assessed as cell growth at 10 uM after 48 hrs by SRB assay relative to control; details: RXF 393, 48 h, read-out: Activity
[15] = tested on: DU-145; assay: Cytotoxicity against human DU145 cells assessed as cell growth at 10 uM after 48 hrs by SRB assay relative to control; details: DU-145, 48 h, read-out: Activity; outline: as §1
[16] = tested on: SR; assay: Cytotoxicity against human SR cells assessed as cell growth at 10 uM after 48 hrs by SRB assay relative to control; details: read-out: Activity; outline: as §2
[17] = tested on: KM12; assay: Cytotoxicity against human KM12 cells assessed as cell growth at 10 uM after 48 hrs by SRB assay relative to control; details: KM12, 48 h, read-out: Activity; outline: as §1
[18] = tested on: SF-295; assay: Cytotoxicity against human SF295 cells assessed as cell growth at 10 uM after 48 hrs by SRB assay relative to control; details: SF-295, 48 h, read-out: Activity
[19] = tested on: NCI-H226; assay: Cytotoxicity against human NCI-H226 cells assessed as cell growth at 10 uM after 48 hrs by SRB assay relative to control; details: NCI-H226, 48 h, read-out: Activity
[20] = tested on: MCF7; assay: Cytotoxicity against human MCF7 cells assessed as cell growth at 10 uM after 48 hrs by SRB assay relative to control; details: MCF7, 48 h, read-out: Activity; outline: as §1
[21] = tested on: NCI/ADR-RES; assay: Cytotoxicity against human NCI/ADR-RES cells assessed as cell growth at 10 uM after 48 hrs by SRB assay relative to control; details: read-out: Activity
[22] = tested on: U-251; assay: Cytotoxicity against human U251 cells assessed as cell growth at 10 uM after 48 hrs by SRB assay relative to control; details: U-251, 48 h, read-out: Activity; outline: as §2
[23] = tested on: SNB-75; assay: Cytotoxicity against human SNB75 cells assessed as cell growth at 10 uM after 48 hrs by SRB assay relative to control; details: SNB-75, 48 h, read-out: Activity
[24] = tested on: SK-MEL-5; assay: Cytotoxicity against human SK-MEL-5 cells assessed as cell growth at 10 uM after 48 hrs by SRB assay relative to control; details: SK-MEL-5, 48 h, read-out: Activity
[25] = tested on: 786-0; assay: Cytotoxicity against human 786-0 cells assessed as cell growth at 10 uM after 48 hrs by SRB assay relative to control; details: 786-0, 48 h, read-out: Activity; outline: as §1
[26] = tested on: LOX IMVI; assay: Cytotoxicity against human LOXIMVI cells assessed as cell growth at 10 uM after 48 hrs by SRB assay relative to control; details: read-out: Activity; outline: as §1
[27] = tested on: EKVX; assay: Cytotoxicity against human EKVX cells assessed as cell growth at 10 uM after 48 hrs by SRB assay relative to control; details: read-out: Activity; outline: as §1
[28] = tested on: NCI-H23; assay: Cytotoxicity against human NCI-H23 cells assessed as cell growth at 10 uM after 48 hrs by SRB assay relative to control; details: NCI-H23, 48 h, read-out: Activity
[29] = tested on: NCI-H460; assay: Cytotoxicity against human NCI-H460 cells assessed as cell growth at 10 uM after 48 hrs by SRB assay relative to control; details: NCI-H460, 48 h, read-out: Activity
[30] = tested on: OVCAR-5; assay: Cytotoxicity against human OVCAR5 cells assessed as cell growth at 10 uM after 48 hrs by SRB assay relative to control; details: OVCAR-5, 48 h, read-out: Activity
[31] = tested on: OVCAR-4; assay: Cytotoxicity against human OVCAR4 cells assessed as cell growth at 10 uM after 48 hrs by SRB assay relative to control; details: OVCAR-4, 48 h, read-out: Activity
[32] = tested on: ACHN; assay: Cytotoxicity against human ACHN cells assessed as cell growth at 10 uM after 48 hrs by SRB assay relative to control; details: read-out: Activity; outline: as §1
[33] = tested on: HOP-92; assay: Cytotoxicity against human HOP92 cells assessed as cell growth at 10 uM after 48 hrs by SRB assay relative to control; details: HOP-92, 48 h, read-out: Activity; outline: as §1
[34] = tested on: PC-3; assay: Cytotoxicity against human PC3 cells assessed as cell growth at 10 uM after 48 hrs by SRB assay relative to control; details: PC-3, 48 h, read-out: Activity

## CSC1=Nc2c(c(C)c(-c3ccccc3)n2CCCN2CCCCC2)C2=NC(=O)CC(C)N12 (stereo not given)
[1]
  growth at 10 µM: 23%
[2]
  growth at 10 µM: 79%
[3]
  growth at 10 µM: 12%
[4]
  growth at 10 µM: 60%
[5]
  growth at 10 µM: 32%
[6]
  growth at 10 µM: 57%
[7]
  growth at 10 µM: -19%
[8]
  growth at 10 µM: 57%
[9]
  growth at 10 µM: 41%
[10]
  growth at 10 µM: 21%
[11]
  growth at 10 µM: -2%
[12]
  growth at 10 µM: 81%
[13]
  growth at 10 µM: -87%
[14]
  growth at 10 µM: 56%
[15]
  growth at 10 µM: 48%
[16]
  growth at 10 µM: 2%
[17]
  growth at 10 µM: 2%
[18]
  growth at 10 µM: 39%
[19]
  growth at 10 µM: 69%
[20]
  growth at 10 µM: 14%
[21]
  growth at 10 µM: 82%
[22]
  growth at 10 µM: 12%
[23]
  growth at 10 µM: 50%
[24]
  growth at 10 µM: 10%
[25]
  growth at 10 µM: 80%
[26]
  growth at 10 µM: 42%
[27]
  growth at 10 µM: 42%
[28]
  growth at 10 µM: 63%
[29]
  growth at 10 µM: 38%
[30]
  growth at 10 µM: 83%
[31]
  growth at 10 µM: 44%
[32]
  growth at 10 µM: 67%

## CSC1=Nc2c(c(C)c(-c3ccccc3)n2CCCC(=O)O)C2=NC(=O)CN12
[1]
  growth at 10 µM: 88%
[2]
  growth at 10 µM: 92%
[3]
  growth at 10 µM: 99%
[4]
  growth at 10 µM: 104%
[5]
  growth at 10 µM: 101%
[6]
  growth at 10 µM: 82%
[7]
  growth at 10 µM: 90%
[8]
  growth at 10 µM: 133%
[9]
  growth at 10 µM: 99%
[10]
  growth at 10 µM: 102%
[11]
  growth at 10 µM: 106%
[12]
  growth at 10 µM: 95%
[13]
  growth at 10 µM: 153%
[14]
  growth at 10 µM: 96%
[15]
  growth at 10 µM: 116%
[17]
  growth at 10 µM: 100%
[18]
  growth at 10 µM: 105%
[19]
  growth at 10 µM: 107%
[20]
  growth at 10 µM: 94%
[21]
  growth at 10 µM: 98%
[22]
  growth at 10 µM: 90%
[23]
  growth at 10 µM: 83%
[24]
  growth at 10 µM: 97%
[25]
  growth at 10 µM: 102%
[26]
  growth at 10 µM: 77%
[27]
  growth at 10 µM: 95%
[28]
  growth at 10 µM: 105%
[29]
  growth at 10 µM: 102%
[33]
  growth at 10 µM: 95%
[34]
  growth at 10 µM: 94%
[30]
  growth at 10 µM: 98%
[31]
  growth at 10 µM: 92%
[32]
  growth at 10 µM: 89%

## CSC1=Nc2c(c(C)c(-c3ccccc3)n2CCCCl)C2=NC(=O)CN12
[1]
  growth at 10 µM: 48%
[2]
  growth at 10 µM: 62%
[3]
  growth at 10 µM: 19%
[4]
  growth at 10 µM: 31%
[5]
  growth at 10 µM: 74%
[6]
  growth at 10 µM: 57%
[7]
  growth at 10 µM: 47%
[8]
  growth at 10 µM: 83%
[9]
  growth at 10 µM: 84%
[10]
  growth at 10 µM: 52%
[11]
  growth at 10 µM: 72%
[12]
  growth at 10 µM: 65%
[13]
  growth at 10 µM: 79%
[14]
  growth at 10 µM: 95%
[15]
  growth at 10 µM: 95%
[16]
  growth at 10 µM: 13%
[17]
  growth at 10 µM: 26%
[18]
  growth at 10 µM: 43%
[19]
  growth at 10 µM: 79%
[20]
  growth at 10 µM: 36%
[21]
  growth at 10 µM: 58%
[22]
  growth at 10 µM: 52%
[23]
  growth at 10 µM: 21%
[24]
  growth at 10 µM: 51%
[25]
  growth at 10 µM: 78%
[26]
  growth at 10 µM: 50%
[27]
  growth at 10 µM: 54%
[28]
  growth at 10 µM: 78%
[33]
  growth at 10 µM: 65%
[34]
  growth at 10 µM: 69%
[30]
  growth at 10 µM: 86%
[31]
  growth at 10 µM: 76%
[32]
  growth at 10 µM: 88%

## CSC1=Nc2c(c(C)c(-c3ccccc3)n2CCCN2CCN(C)CC2)C2=NC(=O)CN12
[1]
  growth at 10 µM: 92%
[2]
  growth at 10 µM: 86%
[3]
  growth at 10 µM: 93%
[4]
  growth at 10 µM: 100%
[5]
  growth at 10 µM: 90%
[6]
  growth at 10 µM: 78%
[7]
  growth at 10 µM: 79%
[8]
  growth at 10 µM: 125%
[9]
  growth at 10 µM: 100%
[10]
  growth at 10 µM: 86%
[11]
  growth at 10 µM: 80%
[12]
  growth at 10 µM: 102%
[13]
  growth at 10 µM: 91%
[14]
  growth at 10 µM: 106%
[15]
  growth at 10 µM: 101%
[16]
  growth at 10 µM: 70%
[17]
  growth at 10 µM: 99%
[18]
  growth at 10 µM: 110%
[19]
  growth at 10 µM: 76%
[20]
  growth at 10 µM: 86%
[21]
  growth at 10 µM: 98%
[22]
  growth at 10 µM: 101%
[23]
  growth at 10 µM: 51%
[24]
  growth at 10 µM: 91%
[25]
  growth at 10 µM: 98%
[26]
  growth at 10 µM: 93%
[27]
  growth at 10 µM: 96%
[28]
  growth at 10 µM: 94%
[29]
  growth at 10 µM: 101%
[30]
  growth at 10 µM: 99%
[31]
  growth at 10 µM: 89%
[32]
  growth at 10 µM: 90%
